# In ChEMBL document CHEMBL1142093, “In vitro activity of the oxazolidinone RWJ-416457 against linezolid-resistant and -susceptible staphylococci and enterococci” (2007):
# Key:
# Staphylococcus aureus [1] = assay: Antimicrobial activity against methicillin-resistant Staphylococcus aureus Ho 4536-0367 with heterozygous 23S rRNA G2576U mutation; type: functional
# In short: (§1)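 MIC by CLSI agar dilution. Resistant clinical enterococcal and S. aureus isolates came mostly from UK patients, a few from Brazil and Austria. Laboratory mutants were selected from clinical isolate ST/02/2121, RN4220 and hypermutable RN4220ΔmutS. Selection used serial broth passage with linezolid rising arithmetically from 0.5 to 10 μg/ml, then repeated subculture on agar with 10 μg/ml linezolid.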
# Staphylococcus aureus [2] = assay: Antimicrobial activity against methicillin-resistant Staphylococcus aureus Ho 4280-0256 with heterozygous 23S rRNA G2576U mutation; type: functional; in short: as §1
# Staphylococcus aureus [3] = assay: Antimicrobial activity against methicillin-resistant Staphylococcus aureus Ho 4536-0368 with heterozygous 23S rRNA G2576U mutation; type: functional; in short: as §1
# Staphylococcus aureus [4] = assay: Antimicrobial activity against methicillin-resistant Staphylococcus aureus Ho 4280-0257 with heterozygous 23S rRNA G2576U mutation; type: functional; in short: as §1
# Staphylococcus aureus [5] = assay: Antimicrobial activity against methicillin-resistant Staphylococcus aureus Ho 4280-0258 with heterozygous 23S rRNA G2576U mutation; type: functional; in short: as §1
# Staphylococcus aureus [6] = assay: Antimicrobial activity against methicillin-resistant Staphylococcus aureus B2 with heterozygous 23S rRNA G2576U mutation; type: functional; in short: as §1
# Staphylococcus aureus [7] = assay: Antimicrobial activity against Staphylococcus aureus RN4220; type: functional; in short: as §1
# Staphylococcus aureus [8] = assay: Antimicrobial activity against Staphylococcus aureus RN4220 with 23S rRNA G2447T mutation; type: functional; in short: as §1
# Staphylococcus aureus [9] = assay: Antimicrobial activity against Staphylococcus aureus RN4220 with 23S rRNA G2576U mutation; type: functional; in short: as §1
# Staphylococcus aureus [10] = assay: Antimicrobial activity against Staphylococcus aureus RN4220 deltamutS with 23S rRNA G2576U mutation; type: functional; in short: as §1
# Staphylococcus aureus [11] = assay: Antimicrobial activity against Staphylococcus aureus RN4220 deltamutS revertant with 23S rRNA G2576U mutation; type: functional; in short: as §1
# Staphylococcus aureus [12] = assay: Antimicrobial activity against Staphylococcus aureus RN4220 deltamutS with 23S rRNA G2576U and A2503G mutation; type: functional; in short: as §1
# Staphylococcus aureus [13] = assay: Antimicrobial activity against Staphylococcus aureus ST/02/2121; type: functional; in short: as §1
# Staphylococcus aureus [14] = assay: Antimicrobial activity against Staphylococcus aureus ST/02/2121 with 23S rRNA T2504C mutation; type: functional; in short: as §1
# Staphylococcus aureus [15] = assay: Antimicrobial activity against Staphylococcus aureus ST/02/2121 with 23S rRNA G2447T mutation; type: functional; in short: as §1
# Staphylococcus aureus [16] = assay: Antimicrobial activity against Staphylococcus aureus RN4220 deltamutS; type: functional; in short: as §1
# Enterococcus faecalis [17] = assay: Antimicrobial activity against Enterococcus faecalis Ho 4450-0446 with heterozygous 23S rRNA G2576U mutation; type: functional; in short: as §1
# Enterococcus faecalis [18] = assay: Antimicrobial activity against Enterococcus faecalis 1 L2 with heterozygous 23S rRNA G2576U mutation; type: functional; in short: as §1
# Enterococcus faecalis [19] = assay: Antimicrobial activity against Enterococcus faecalis 25 with heterozygous 23S rRNA G2576U mutation; type: functional; in short: as §1
# Enterococcus faecalis [20] = assay: Antimicrobial activity against Enterococcus faecalis 37 with heterozygous 23S rRNA G2576U mutation; type: functional; in short: as §1
# Enterococcus faecalis [21] = assay: Antimicrobial activity against Enterococcus faecalis 45 with heterozygous 23S rRNA G2576U mutation; type: functional; in short: as §1
# Enterococcus faecalis [22] = assay: Antimicrobial activity against Enterococcus faecalis 9 with heterozygous 23S rRNA G2576U mutation; type: functional; in short: as §1
# Enterococcus faecium [23] = assay: Antimicrobial activity against Enterococcus faecium Ho 5114-0276 with heterozygous 23S rRNA G2576U mutation; type: functional; in short: as §1
# Enterococcus faecium [24] = assay: Antimicrobial activity against Enterococcus faecium 28 with heterozygous 23S rRNA G2576U mutation; type: functional; in short: as §1
# Enterococcus faecium [25] = assay: Antimicrobial activity against Enterococcus faecium 44 with heterozygous 23S rRNA G2576U mutation; type: functional; in short: as §1
# Enterococcus faecium [26] = assay: Antimicrobial activity against Enterococcus faecium Ho 4418-0062 with heterozygous 23S rRNA G2576U mutation; type: functional; in short: as §1
# Enterococcus faecium [27] = assay: Antimicrobial activity against Enterococcus faecium 18 with heterozygous 23S rRNA G2576U mutation; type: functional; in short: as §1
# Enterococcus faecium [28] = assay: Antimicrobial activity against Enterococcus faecium 31 with heterozygous 23S rRNA G2576U mutation; type: functional; in short: as §1
# Enterococcus faecium [29] = assay: Antimicrobial activity against Enterococcus faecium 16 with homozygous 23S rRNA G2576U mutation; type: functional; in short: as §1
# Enterococcus faecium [30] = assay: Antimicrobial activity against Enterococcus faecium 34 with homozygous 23S rRNA G2576U mutation; type: functional; in short: as §1
# Enterococcus faecium [31] = assay: Antimicrobial activity against Enterococcus faecium Ho 4136-0042; type: functional; conditions: in the assay text read “H0 4136-0043” for “Ho 4136-0042”
# In short: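 MIC by CLSI agar dilution against a clinical enterococcal isolate. The isolates were either linezolid-susceptible UK clinical isolates (about 100 per group) or among 23 linezolid-resistant clinical enterococci and S. aureus, mostly from UK patients, with a few from Brazil and Austria.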
# Enterococcus faecium [32] = assay: Antimicrobial activity against Enterococcus faecium 3 with heterozygous 23S rRNA G2576U mutation
# Enterococcus faecium [33] = assay: Antimicrobial activity against Enterococcus faecium 2 L1 with homozygous 23S rRNA G2576U mutation
smiles,measurement,setting,value
CC(=O)NC[C@H]1CN(c2ccc(N3Cc4cn(C)nc4C3)c(F)c2)C(=O)O1,MIC,Staphylococcus aureus [1],2 µg/mL
same,MIC,Staphylococcus aureus [2],4 µg/mL
same,MIC,Staphylococcus aureus [3],8 µg/mL
same,MIC,Staphylococcus aureus [4],8 µg/mL
same,MIC,Staphylococcus aureus [5],8 µg/mL
same,MIC,Staphylococcus aureus [6],8 µg/mL
same,MIC,Staphylococcus aureus [7],0.5 µg/mL
same,MIC,Staphylococcus aureus [8],8 µg/mL
same,MIC,Staphylococcus aureus [9],4 µg/mL
same,MIC,Staphylococcus aureus [10],8 µg/mL
same,MIC,Staphylococcus aureus [11],8 µg/mL
same,MIC,Staphylococcus aureus [12],8 µg/mL
same,MIC,Staphylococcus aureus [13],1 µg/mL
same,MIC,Staphylococcus aureus [14],8 µg/mL
same,MIC,Staphylococcus aureus [15],4 µg/mL
same,MIC,Staphylococcus aureus [16],0.5 µg/mL
same,MIC,Enterococcus faecalis [17],2 µg/mL
same,MIC,Enterococcus faecalis [18],16 µg/mL
same,MIC,Enterococcus faecalis [19],16 µg/mL
same,MIC,Enterococcus faecalis [20],8 µg/mL
same,MIC,Enterococcus faecalis [21],8 µg/mL
same,MIC,Enterococcus faecalis [22],16 µg/mL
same,MIC,Enterococcus faecium [23],2 µg/mL
same,MIC,Enterococcus faecium [24],8 µg/mL
same,MIC,Enterococcus faecium [25],4 µg/mL
same,MIC,Enterococcus faecium [26],16 µg/mL
same,MIC,Enterococcus faecium [27],8 µg/mL
same,MIC,Enterococcus faecium [28],8 µg/mL
same,MIC,Enterococcus faecium [29],16 µg/mL
same,MIC,Enterococcus faecium [30],32 µg/mL
same,MIC,Enterococcus faecium [31],16 µg/mL
same,MIC,Enterococcus faecium [32],16 µg/mL
same,MIC,Enterococcus faecium [33],32 µg/mL
CC(=O)NC[C@H]1CN(c2ccc(N3CCOCC3)c(F)c2)C(=O)O1 [LINEZOLID],MIC,Staphylococcus aureus [1],8 µg/mL
same,MIC,Staphylococcus aureus [2],16 µg/mL
same,MIC,Staphylococcus aureus [3],32 µg/mL
same,MIC,Staphylococcus aureus [4],32 µg/mL
same,MIC,Staphylococcus aureus [5],32 µg/mL
same,MIC,Staphylococcus aureus [6],32 µg/mL
same,MIC,Staphylococcus aureus [8],16 µg/mL
same,MIC,Staphylococcus aureus [9],16 µg/mL
same,MIC,Staphylococcus aureus [10],16 µg/mL
same,MIC,Staphylococcus aureus [11],16 µg/mL
same,MIC,Staphylococcus aureus [12],32 µg/mL
same,MIC,Staphylococcus aureus [14],16 µg/mL
same,MIC,Staphylococcus aureus [15],16 µg/mL
same,MIC,Enterococcus faecalis [18],32 µg/mL
same,MIC,Enterococcus faecalis [19],32 µg/mL
same,MIC,Enterococcus faecalis [20],32 µg/mL
same,MIC,Enterococcus faecalis [21],32 µg/mL
same,MIC,Enterococcus faecalis [22],64 µg/mL
same,MIC,Enterococcus faecium [23],8 µg/mL
same,MIC,Enterococcus faecium [24],16 µg/mL
same,MIC,Enterococcus faecium [25],16 µg/mL
same,MIC,Enterococcus faecium [26],32 µg/mL
same,MIC,Enterococcus faecium [27],32 µg/mL
same,MIC,Enterococcus faecium [28],32 µg/mL
same,MIC,Enterococcus faecium [29],64 µg/mL
same,MIC,Enterococcus faecium [30],64 µg/mL
same,MIC,Enterococcus faecium [31],64 µg/mL
same,MIC,Enterococcus faecium [32],64 µg/mL
same,MIC,Enterococcus faecium [33],64 µg/mL
